pEC50: −log10 of the molar value.
Assays:
Leishmania major [1] = experiment: Antiparasite activity against luciferase-expressing Leishmania major amastigotes isolated from infected in mouse RAW264.7 cells assessed as growth inhibition incubated for 96 hrs by luciferase reporter gene assay; type: functional, organism-based; details: RAW264.7, 96 h
Leishmania major [2] = experiment: Antiparasite activity against Leishmania major promastigotes assessed as growth inhibition incubated for 44 hrs by alamar blue dye based fluorescence assay; type: functional, organism-based
Trypanosoma cruzi = experiment: Antiparasite activity against Trypanosoma cruzi Tulahuen expressing beta-galactosidase assessed as growth inhibition incubated for 96 hrs by CPRG dye based assay; type: functional, organism-based
[3] = Protein binding in plasma (unknown origin) assessed as fraction unbound; type: ADME, cell-free
Plasmodium falciparum [4] = experiment: Antiparasite activity against Plasmodium falciparum D6 assessed as growth inhibition incubated for 72 hrs by SYBR green fluorescence assay; type: functional, organism-based; details: D6, 72 h
[5] = Toxicity against human HepG2 cells incubated for 48 hrs by MTT assay; type: cell-based; details: read-out: TC50
[6] = Aqueous solubility of the compound; type: physicochemical; details: buffer
Procedure, shortened: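 Aqueous solubility measured as thermodynamic solubility.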

Trypanosoma brucei [7] = experiment: Antiparasite activity against Trypanosoma brucei 427 assessed as growth inhibition incubated for 48 hrs by PrestoBlue based fluorescence assay; type: functional, organism-based; details: Trypanosoma brucei, 427, 48 h
Plasmodium falciparum [8] = experiment: Antiparasite activity against drug resistant Plasmodium falciparum C235 assessed as growth inhibition incubated for 72 hrs by SYBR green fluorescence assay; type: functional, organism-based; details: C235, 72 h
Plasmodium falciparum [9] = experiment: Antiparasite activity against drug resistant Plasmodium falciparum W2 assessed as growth inhibition incubated for 72 hrs by SYBR green fluorescence assay; type: functional, organism-based; details: W2, 72 h
Trypanosoma brucei [10] = experiment: Antiparasite activity against Trypanosoma brucei 427 assessed as growth inhibition at 5 uM incubated for 48 hrs by PrestoBlue based fluorescence assay; type: functional; details: Trypanosoma brucei, 427, 48 h; read-out: GI
Hepatocyte = experiment: Intrinsic clearance in rat hepatocytes assessed per 10^6 cells; type: ADME, cell-based

| Structure (SMILES) | pEC50 (Leishmania major [1]) | pEC50 (Leishmania major [2]) | pEC50 (Trypanosoma cruzi) | Fu [3] | pEC50 (Plasmodium falciparum [4]) | CC50 at 48 h [5] | solubility [6] | pEC50 (Trypanosoma brucei [7]) | pEC50 (Plasmodium falciparum [8]) | pEC50 (Plasmodium falciparum [9]) | inhibition of growth at 5 µM (Trypanosoma brucei [10]) | CLH (Hepatocyte) |
| --- | --- | --- | --- | --- | --- | --- | --- | --- | --- | --- | --- | --- |
| Fc1cccc(COc2ccc(Nc3ncnc4ccc(-c5cccc(N6CCOCC6)c5)cc34)cc2Cl)c1 | 5.10 | 5.52 | 5.74 | < 1% | 6.64 | > 15000 nM | < 1 µM | 7.38 | – | – | – | – |
| CN1CCCN(S(=O)(=O)c2ccc(-c3ccc4nncc(Nc5ccc(OCc6cccc(F)c6)c(Cl)c5)c4c3)cc2)CC1 | 5.97 | 5.39 | 5.66 | – | 7.57 | 7300 nM | – | 6.24 | 7.72 | 7.20 | – | – |
| CN1CCN(S(=O)(=O)c2ccc(-c3ccc4c(Nc5ccc(OCc6cccc(F)c6)c(Cl)c5)ccnc4c3)cc2)CC1 | 5.80 | 6.00 | 6.14 | < 1% | 7.72 | > 4000 nM | – | 7.10 | 7.41 | 7.38 | – | – |
| Fc1cccc(COc2ccc(Nc3nccc4ccc(-c5cccc(N6CCOCC6)c5)cc34)cc2Cl)c1 | 5.22 | < 4.82 | < 4.30 | – | 5.59 | > 28000 nM | – | – | 5.21 | 4.72 | 0.1% | – |
| Fc1cccc(COc2ccc(Nc3nccc4cc(-c5cccc(N6CCOCC6)c5)ccc34)cc2Cl)c1 | 5.66 | < 4.82 | < 4.30 | – | 5.55 | > 28000 nM | – | – | 5.33 | 4.72 | 12% | – |
| CN1CCN(S(=O)(=O)c2ccc(-c3ccc4c(Nc5ccc(OCc6cccc(F)c6)c(Cl)c5)cnnc4c3)cc2)CC1 | 5.70 | 5.24 | 5.51 | – | 7.85 | > 15000 nM | – | 6.00 | 7.60 | 7.26 | – | – |
| Fc1cccc(COc2ccc(Nc3nncc4ccc(-c5cccc(N6CCOCC6)c5)cc34)cc2Cl)c1 | 5.77 | < 4.82 | < 4.30 | – | 6.96 | > 15000 nM | – | 6.54 | 6.40 | 6.21 | – | – |
| Fc1cccc(COc2ccc(Nc3nncc4cc(-c5cccc(N6CCOCC6)c5)ccc34)cc2Cl)c1 | 5.66 | < 4.82 | < 4.30 | – | 6.62 | > 15000 nM | – | 5.85 | 6.47 | 6.21 | – | – |
| O=S(=O)(c1ccc(-c2ccc3cnnc(Nc4ccc(OCc5ccccc5)c(Cl)c4)c3c2)cc1)N1CCOCC1 | < 5.40 | < 5.47 | < 4.30 | – | 6.27 | > 5200 nM | – | 6.07 | 5.92 | 5.77 | – | – |
| O=S(=O)(c1ccc(-c2ccc3c(Nc4ccc(OCc5ccccc5)c(Cl)c4)nncc3c2)cc1)N1CCOCC1 | < 4.82 | < 4.82 | < 4.30 | – | 6.96 | > 15000 nM | – | 6.00 | 6.77 | 6.46 | – | – |
| CN1CCN(S(=O)(=O)c2ccc(-c3ccc4cnnc(Nc5ccc(OCc6cccc(F)c6)c(Cl)c5)c4c3)cc2)CC1 | < 5.40 | < 5.49 | < 4.30 | – | 6.89 | > 5000 nM | – | 5.70 | 6.42 | 6.37 | – | – |
| CN1CCN(S(=O)(=O)c2ccc(-c3ccc4c(Nc5ccc(OCc6cccc(F)c6)c(Cl)c5)nncc4c3)cc2)CC1 | < 4.82 | 5.89 | 4.74 | – | 7.35 | > 15000 nM | – | 5.92 | 7.12 | 6.89 | – | – |
| CN1CCCN(S(=O)(=O)c2ccc(-c3ccc4cnnc(Nc5ccc(OCc6cccc(F)c6)c(Cl)c5)c4c3)cc2)CC1 | 5.25 | < 4.82 | 4.77 | – | 7.03 | 14000 nM | – | 6.21 | 6.74 | 6.60 | – | – |
| CN1CCCN(S(=O)(=O)c2ccc(-c3ccc4c(Nc5ccc(OCc6cccc(F)c6)c(Cl)c5)nncc4c3)cc2)CC1 | 5.96 | 6.39 | 5.89 | – | 7.54 | 3400 nM | – | 6.29 | 7.35 | 7.19 | – | – |
| N#Cc1cnc2ccc(-c3cccc(N4CCOCC4)c3)cc2c1Nc1ccc(OCc2cccc(F)c2)c(Cl)c1 | < 4.82 | < 4.82 | < 4.30 | – | 6.32 | > 15000 nM | – | – | 6.14 | 6.00 | 49% | – |
| N#Cc1cnc2ccc(-c3cccc(N4CCOCC4)c3)cc2c1Nc1ccc(OCc2ccccc2)c(Cl)c1 | < 4.82 | < 4.82 | < 4.30 | – | 6.01 | > 15000 nM | – | 6.12 | 6.01 | 6.09 | – | – |
| N#Cc1cnc2ccc(-c3ccc(S(=O)(=O)N4CCOCC4)cc3)cc2c1Nc1ccc(OCc2cccc(F)c2)c(Cl)c1 | < 4.82 | < 4.82 | < 4.30 | – | 6.80 | > 15000 nM | – | – | 6.62 | 6.52 | 15% | – |
| N#Cc1cnc2ccc(-c3ccc(S(=O)(=O)N4CCOCC4)cc3)cc2c1Nc1ccc(OCc2ccccc2)c(Cl)c1 | < 4.82 | < 4.82 | < 4.30 | – | 6.55 | > 15000 nM | – | – | 6.39 | 6.24 | 33% | – |
| CN1CCN(S(=O)(=O)c2ccc(-c3ccc4ncc(C#N)c(Nc5ccc(OCc6cccc(F)c6)c(Cl)c5)c4c3)cc2)CC1 | < 4.82 | < 4.82 | < 4.30 | – | 7.09 | > 15000 nM | – | 5.96 | 6.96 | 6.70 | – | – |
| CN1CCN(S(=O)(=O)c2ccc(-c3ccc4ncc(C#N)c(Nc5ccc(OCc6ccccc6)c(Cl)c5)c4c3)cc2)CC1 | < 4.82 | 5.39 | < 4.30 | – | 6.68 | > 15000 nM | – | 5.72 | 6.59 | 6.29 | – | – |
| CN1CCCN(S(=O)(=O)c2ccc(-c3ccc4ncc(C#N)c(Nc5ccc(OCc6cccc(F)c6)c(Cl)c5)c4c3)cc2)CC1 | 5.80 | 6.04 | 7.05 | < 1% | 7.33 | > 15000 nM | – | 6.46 | 7.18 | 7.00 | – | 37.95 µL/min |
| CN1CCCN(S(=O)(=O)c2ccc(-c3ccc4ncc(C#N)c(Nc5ccc(OCc6ccccc6)c(Cl)c5)c4c3)cc2)CC1 | 5.64 | 5.80 | 6.02 | – | 7.24 | 13000 nM | – | 6.37 | 7.24 | 7.08 | – | – |

From ChEMBL document CHEMBL3588845, “Protozoan Parasite Growth Inhibitors Discovered by Cross-Screening Yield Potent Scaffolds for Lead Discovery” (J Med Chem, 2015)
